pIC50: −log10 of the molar value. Active and inactive are the calls of the source. The rule behind the calls is not given here.

In data set [1] the test system is SK-MEL-28. As to the kind of experiment: Cytotoxicity against human SK-MEL-28 cells after 72 hrs by MTT assay. The following applies: SK-MEL-28, 72 h. The data set is classed as functional, cell-based. The essentials: (§1)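 Cells grown in RPMI with 10% heat-inactivated fetal calf serum and exposed to compound for 72 h. Overall growth read by MTT colorimetric assay; IC50 derived from it. Six replicates per condition.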

The nature of data set [2]: Cytotoxicity against human Hs683 cells after 72 hrs by MTT assay. The data set is classed as functional, cell-based. The following applies: Hs 683, 72 h. An outline of the steps:
as §1
(Tetrazolium dyes change colour on reduction, which living cells bring about.)

A short description of data set [3]: Cytotoxicity against human U373 cells after 72 hrs by MTT assay. The data set is classed as functional, cell-based, U-373MG ATCC. Particulars: U373 MG. An outline of the steps:
as §1

The subject of data set [4] is PC-3. As to the kind of experiment: Cytotoxicity against human PC3 cells after 72 hrs by MTT assay. The data set is classed as functional, cell-based. The following applies: PC-3, 72 h. The essentials: as §1
Data set [5] deals with A549. The data set is described as follows: Cytotoxicity against human A549 cells after 72 hrs by MTT assay. Particulars: A549, 72 h. The data set is classed as functional, cell-based. The essentials:
as §1

The test system of data set [6] is MCF7. As to the kind of experiment: Cytotoxicity against human MCF7 cells after 72 hrs by MTT assay. The data set is classed as functional, cell-based. Particulars: MCF7, 72 h. An outline of the steps: as §1
Data set [7] is described as follows: Selectivity index for human U373 cells over NMRI mouse astrocytes. Also noted: species or system U-373MG ATCC.
For data set [8], the system named is Hs 683. The data set is described as follows: Selectivity index for NMRI mouse astrocytes over human Hs683 cells.
Another data set is filed under the species Cavia porcellus. The data set is described as follows: Inhibition of guinea pig brain Na+/K+-ATPase at 1 mM preincubated for 10 mins measured after 30 mins relative to control.
Data set [9] deals with Hs 683. As to the kind of experiment: Cytostatic activity against human Hs683 cells at 40 uM after 48 to 72 hrs by videomicroscopic analysis relative to control. The data set is classed as functional. The essentials:
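Hs683 glioma cells, untreated or at 40 µM, filmed by computer-assisted phase-contrast videomicroscopy over 72 h, one image every 4 min (1080 images), in triplicate. Growth rate = cell count in last image / first image. GGR index = treated ratio / control ratio.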

Data set [10] is described as follows: Chemical stability of the compound in RPMI culture medium after 72 hrs by mass spectroscopic analysis. The data set is classed as physicochemical. The essentials:
(§2)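 5 mM DMSO stock diluted 100-fold in water or RPMI and held at 37 °C for 72 h. Samples infused into ESI-QTOF MS (positive mode, scan 110–950 m/z) with FA 0.2%-MeOH 50:50 as solvent.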

Data set [11] is described as follows: Chemical stability of the compound in water after 72 hrs by mass spectroscopic analysis. The data set is classed as physicochemical. The following applies: buffer. The essentials: as §2
A short description of data set [12]: Growth inhibition of NMRI mouse astrocytes after 72 hrs by MTT assay. The data set is classed as cell-based. The following applies: Astrocyte.
A short description of data set [13]: Growth inhibition of NMRI mouse astrocytes at 30 to 300 uM after 72 hrs by MTT assay. The data set is classed as cell-based, Astrocyte. Particulars: read-out: GI. The essentials:
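Mouse astrocyte primocultures were plated in uncoated T25 flasks for 72 h, medium was changed and cells grown to confluence. Tested at 0, 30, 60 and 300 µM by MTT colorimetric assay.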

In data set [14] the test system is SK-MEL-28. As to the kind of experiment: Ratio of perillyl alcohol IC50 to compound IC50 for human SK-MEL-28 cells. The data set is classed as functional.
In data set [15] the test system is Hs 683. The data set is described as follows: Ratio of perillyl alcohol IC50 to compound IC50 for human Hs683 cells. The data set is classed as functional.
Data set [16] is described as follows: Ratio of perillyl alcohol IC50 to compound IC50 for human U373 cells. The data set is classed as functional, U-373MG ATCC.
Data set [17] deals with PC-3. The data set is described as follows: Ratio of perillyl alcohol IC50 to compound IC50 for human PC3 cells. The data set is classed as functional.
For data set [18], the system named is A549. The data set is described as follows: Ratio of perillyl alcohol IC50 to compound IC50 for human A549 cells. The data set is classed as functional.
The test system of data set [19] is MCF7. The data set is described as follows: Ratio of perillyl alcohol IC50 to compound IC50 for human MCF7 cells. The data set is classed as functional.
Data set [20] has as its system Hs 683. The data set is described as follows: Inhibition of RAS oncogene activity in human Hs683 cells at 2 mM after 5 to 29 mins by ELISA. The data set is classed as cell-based. Particulars: in the assay text read “5 to 20 mins” for “5 to 29 mins”. An outline of the steps:
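Hs683 glioma cells treated with 2 mM for 5 and 20 min, lysed, 100 µg protein used. GTP-Ras captured by GST-Raf-RBD and detected with H-Ras antibody, HRP secondary and chemiluminescence.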
For orientation: In an ELISA, binding on a coated surface is turned into a signal by an enzyme label.

As a reminder, the pIC50 is −log10 of the IC50, conventionally taken in molar units. A high value points to a small IC50. With `CCOC(=O)c1sc(N2CCCC2)nc1Cl`, the pIC50 was 4.09 in the data set with SK-MEL-28 [1]; 4.27 in [2]; less than 4.00 in data set [3]; 4.11 with PC-3 [4]; 4.21 with A549 [5]; 4.10 in the data set on MCF7 [6].
On to `CC(=O)c1sc(N2CCOCC2)nc1Cl`, for which the negative logarithm of the IC50 (pIC50) with SK-MEL-28 [1] was less than 4.00; in data set [2], less than 4.00; in data set [3], 4.08; in the data set on PC-3 [4], less than 4.00; in the data set with A549 [5], less than 4.00; in the data set with MCF7 [6] it was 4.06.
On to `CSc1nc(Br)c(C(=O)c2ccccc2)s1`, for which the pIC50 with SK-MEL-28 [1] is less than 4.00; in data set [2], less than 4.00; in [3] it was 4.05; in the data set on PC-3 [4], less than 4.00; in the data set on A549 [5] it was 4.01; in the data set on MCF7 [6], 4.17.
Regarding `O=C(c1ccccc1)c1sc(N2CCCC2)nc1Br`, the pIC50 with SK-MEL-28 [1] is less than 4.00; in data set [2], less than 4.00; in data set [3], less than 4.00; in the data set with PC-3 [4] it was less than 4.00; in the data set on A549 [5], 4.01; in the data set on MCF7 [6], 4.16.
On to `O=C(c1ccccc1)c1sc(N2CCOCC2)nc1Cl`, for which the pIC50 in the data set with SK-MEL-28 [1] was less than 4.00; in [2] it was less than 4.00; in [3], 4.04; in the data set with PC-3 [4], less than 4.00; with A549 [5], 4.11; in the data set with MCF7 [6] it was 4.15.
Turning to `COC(=O)c1sc2nc(SC)sc2c1C`, the pIC50 is less than 4.00 in the data set on SK-MEL-28 [1]; 4.10 in data set [2]; 4.04 in data set [3]; 4.05 with PC-3 [4]; 4.11 with A549 [5]; 4.16 with MCF7 [6].
Consider `O=C(c1ccccc1)c1sc(N2CCCCC2)nc1Cl`, for which the “Selectivity Index” value (in data set [7]; with Hs 683 [8]) was more than 5 in each case. In addition, the inhibition in the data set listed under Cavia porcellus is more than 50%. The Activity in the data set on Hs 683 [9] was found to be 40%. In addition, the Stability entry in [10] and in [11] was “Stable” in each case. Further, the pIC50 in data set [12] was less than 3.52; in the data set with SK-MEL-28 [1], 4.04; in data set [2], 4.44; in [3], 4.02; in the data set with PC-3 [4], 4.16; in the data set on A549 [5] it was 4.39. Besides, the pIC50 with MCF7 [6] was 4.25. Also, the inhibition at 72 h, up to 300 µM in [13] is less than 50%. Further, the “Ratio IC50” value (in the data set with SK-MEL-28 [14]; in the data set with Hs 683 [15]; in data set [16]; in the data set with PC-3 [17]; with A549 [18]; in the data set on MCF7 [19]) was 10 each time.
With `C=C(C)[C@@H]1CC=C(CO)CC1` [PERILLYL ALCOHOL], the inhibition entry in the data set with Hs 683 [20] is “Active”. Further, the pIC50 (with SK-MEL-28 [1]; in data set [2]; in data set [3]; in the data set on PC-3 [4]; with A549 [5]; in the data set with MCF7 [6]) was less than 3.00 in each case.
In the case of `COC(=O)c1sc2nc(N3CCCC3)sc2c1C`, the pIC50 was less than 4.00 in the data set with SK-MEL-28 [1]; 4.04 in data set [2]; 4.05 in [3]; less than 4.00 in the data set on PC-3 [4]; 4.07 in the data set on A549 [5]; 4.25 in the data set on MCF7 [6].
For `COC(=O)c1sc2nc(N3CCCCC3)sc2c1C`, the pIC50 was less than 4.00 with SK-MEL-28 [1]; less than 4.00 in data set [2]; less than 4.00 in [3]; 4.03 in the data set with PC-3 [4]; less than 4.00 in the data set with A549 [5]; 4.05 in the data set on MCF7 [6].
As for `CSc1nc(Cl)c(C(=O)c2ccccc2)s1`, the pIC50 was less than 4.00 in the data set with SK-MEL-28 [1]; less than 4.00 in data set [2]; less than 4.00 in data set [3]; less than 4.00 in the data set with PC-3 [4]; less than 4.00 with A549 [5]; 4.04 with MCF7 [6].
As for `N#Cc1sc(N2CCCCC2)nc1Br`, the pIC50 was less than 4.00 in the data set on SK-MEL-28 [1]; 4.08 in [2]; less than 4.00 in data set [3]; less than 4.00 with PC-3 [4]; 4.03 with A549 [5]; 4.11 with MCF7 [6].
For `COC(=O)c1sc2nc(N3CCOCC3)sc2c1C`, the pIC50 was less than 4.00 with SK-MEL-28 [1]; 4.04 in [2]; less than 4.00 in data set [3]; less than 4.00 in the data set with PC-3 [4]; 4.02 in the data set with A549 [5]; 4.11 in the data set on MCF7 [6].
With `N#Cc1sc(N2CCCC2)nc1Cl`, the pIC50 in the data set on SK-MEL-28 [1] is less than 4.00; in [2] it was less than 4.00; in data set [3], less than 4.00; with PC-3 [4] it was less than 4.00; with A549 [5], less than 4.00; in the data set with MCF7 [6], 4.00.
As to `O=C(c1ccccc1)c1sc(N2CCOCC2)nc1Br`, the pIC50 was less than 4.00 in the data set with SK-MEL-28 [1]; 4.03 in [2]; less than 4.00 in [3]; less than 4.00 in the data set with PC-3 [4]; 4.08 with A549 [5]; 4.29 in the data set on MCF7 [6].
As for `O=C(c1ccccc1)c1sc(N2CCCC2)nc1Cl`, the pIC50 was 4.01 in the data set with SK-MEL-28 [1]; 4.36 in [2]; 4.09 in data set [3]; less than 4.00 in the data set on PC-3 [4]; 4.30 in the data set on A549 [5]; 4.20 in the data set with MCF7 [6].

Source of the values: ChEMBL document CHEMBL2375228, “4-Bromo-2-(piperidin-1-yl)thiazol-5-yl-phenyl methanone (12b) inhibits Na+/K(+)-ATPase and Ras oncogene activity in cancer cells” (Eur J Med Chem, 2013).
